Measured values reported in PubChem BioAssay.
Activity calls are given as the source filed them.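 How the source made its calls, unless noted: active means fluorescence slope after compound addition differing from the mean of all tested samples at 99.7% confidence, mostly higher but some lower; inactive means the rest.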

Tests used:
[1] = inhibitors of TNFa-induced NFkB p65 translocation, primary screen, imaging, HUVEC, MLSMR starter and 10KST1 sets (AID 438;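 active means inhibition above 20% together with a positive visual image hit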;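 further: compound added about 3h40 before a 20 min TNFalpha stimulation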;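 on inhibition: signal is the nuclear over cytoplasmic p65 intensity ratio per well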); settings: HUVEC TNFa-induced p65 nuclear translocation; cell count: measured here: nuclei count (cytotoxicity indicator), at 2.08 µM; inhibition: at 2 µM, stronger effect = higher value, 0% TNFa-plus-vehicle, 100% no-TNFa wells
[2] = reduction of polyQ htt aggregates in cells – imaging, exon1htt(103Q)mCFP cells, high-content imaging, primary screen (AID 483;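 active means visual image review flags a hit and inhibition of aggregation exceeds 20%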;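 further: compound exposure lasted 3 days before fixation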;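 on nuclei count: percent of the per-plate median nuclei count of sample wells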); settings: exon1htt(103Q)mCFP cell line, aggregate imaging, at 2 µM; inhibition of aggregation: stronger effect = higher value; nuclei count: measured here: cell count, toxicity
[3] = endothelial E-selectin expression blockers – imaging, HUVEC, immunofluorescence, MLSMR starter and 10KST1 sets, primary screen (AID 487;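 active means visually confirmed hit in the image check and inhibition above 20%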;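 on inhibition: signal is fraction of cell area covered by stained E-selectin grains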;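 on nuclei count: 100% = median nuclei count of all wells on the same plate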); settings: HUVEC TNFalpha-induced E-selectin immunofluorescence imaging, at 2 µM; inhibition: stronger effect = higher value; nuclei count: measured here: cell number, toxicity
[4] = molecular target: Voltage-gated potassium channel subunit beta-2 (Rattus norvegicus) (UniProt P62483); assay: inhibitors of rat Kvbeta2 reductase activity – biochemical, NADPH fluorescence, primary screen (AID 622;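 active means fluorescence slope higher than the sample average by over 3 SD, cut at about -0.22 in these data, passing the limit was not always enough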;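 further: slope of raw intensity against log time taken from 70 to 1610 s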); settings: recombinant KvBeta, 4-cyanobenzaldehyde reduction, at 10 µM, stronger effect = higher value
[5] = molecular target: Voltage-gated potassium channel subunit beta-2 (Rattus norvegicus) (UniProt P62483); assay: enhancers of rat Kvbeta2 NADPH turnover – biochemical, NADPH fluorescence, primary screen (AID 623;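 active means NADPH fluorescence slope more negative than the mean of all samples by about 3 SD, 99.7% confidence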;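 further: fluorescence intensity change per second fitted from 20 to 320 s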); settings: Recombinant KvBeta, NADPH fluorescence decrease slope, 10 min; at 10 µM; stronger effect = lower value
[6] = molecular target: Muscarinic acetylcholine receptor M4 (Homo sapiens) (UniProt P08173); assay: M4-linked GIRK flux change, two-sided – cell-based, HEK293 M4/GIRK, thallium flux, BTC-AM, M4 allosteric agonist project, primary screen (AID 625); settings: at 10 µM, actives lie on both sides;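 further: thallium influx through GIRK channels coupled to M4 in HEK293 cells with BTC-AM dye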
In short: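 Material – HEK293 cells with M4 receptor and GIRK channels · Buffer or medium – pH 7.3 thallium assay buffer · Doses – one dose, 10 µM final · Timing – cells overnight at 37 °C, BTC-AM loading 1 h, reads 2 min total · Measured by – kinetic fluorescence with BTC-AM dye · Controls – carbachol and DMSO controls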

[7] = blockers of RIG-like receptor reporter activation – cell-based, Sendai virus stimulus, luciferase, 10K MLSCN set, TLR/RLR signaling modifier project, primary screen (AID 602276;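 active means inhibition at or above 50% at 10 µM; inactive means inhibition below 50%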;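 further: firefly luciferase from ISG56 promoter only with Renilla not read in this screen; 0% = Sendai virus plus DMSO and 100% = medium plus DMSO without virus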); settings: HEK293 RL24 IRF3 luciferase reporter, at 10 µM, stronger effect = higher value
[8] = TLR3 IRF3 reporter activation blockers – cell-based, poly I:C stimulus, luciferase, 10K MLSCN set, primary screen (AID 602277;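 active means inhibition of the reporter signal at or above 50%; inactive means inhibition below 50%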); settings: HEK293-TLR3 RL24 IRF3 luciferase reporter, at 10 µM, stronger effect = higher value

Voltage-gated potassium channel subunit beta-2 (Rattus norvegicus), sequence (P62483 whole entry, looked up): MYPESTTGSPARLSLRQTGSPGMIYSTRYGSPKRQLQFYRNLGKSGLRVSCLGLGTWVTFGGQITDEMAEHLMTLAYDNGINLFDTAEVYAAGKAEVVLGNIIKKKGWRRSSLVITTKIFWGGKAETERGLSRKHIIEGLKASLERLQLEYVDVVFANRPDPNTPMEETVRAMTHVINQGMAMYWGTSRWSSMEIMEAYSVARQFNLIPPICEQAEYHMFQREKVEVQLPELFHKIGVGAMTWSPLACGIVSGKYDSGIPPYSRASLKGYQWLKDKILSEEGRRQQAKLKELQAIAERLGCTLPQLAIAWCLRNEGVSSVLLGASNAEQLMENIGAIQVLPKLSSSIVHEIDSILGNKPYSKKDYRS
Muscarinic acetylcholine receptor M4 (Homo sapiens), sequence (P08173 whole entry, looked up): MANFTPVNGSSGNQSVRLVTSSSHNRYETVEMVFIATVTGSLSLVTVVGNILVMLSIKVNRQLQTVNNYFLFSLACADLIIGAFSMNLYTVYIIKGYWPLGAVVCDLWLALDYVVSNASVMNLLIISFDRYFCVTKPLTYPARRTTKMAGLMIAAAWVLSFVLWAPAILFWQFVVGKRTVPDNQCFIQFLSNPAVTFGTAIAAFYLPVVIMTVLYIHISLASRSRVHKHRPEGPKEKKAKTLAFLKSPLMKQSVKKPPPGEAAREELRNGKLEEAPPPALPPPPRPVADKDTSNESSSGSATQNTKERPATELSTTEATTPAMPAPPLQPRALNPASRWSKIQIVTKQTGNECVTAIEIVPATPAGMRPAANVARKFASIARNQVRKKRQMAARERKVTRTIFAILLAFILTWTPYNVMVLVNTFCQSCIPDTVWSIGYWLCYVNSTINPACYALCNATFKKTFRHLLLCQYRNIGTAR

Structure (SMILES) | cell count [1] | inhibition [1] | inhibition of aggregation [2] | nuclei count [2] | inhibition [3] | nuclei count [3] | fluorescence slope [4] | NADPH fluorescence slope [5] | fluorescence slope [6] | inhibition [7] | inhibition [8]
CCOC(=O)CS(=O)(=O)c1nc(-c2ccccc2)cc(C(F)(F)F)n1 | 380 | 2.8% (inactive) | -12.2% (inactive) | 102% | -15.5% (inactive) | 116% | -0.462 (inactive) | -1.5e-05 (inactive) | 0.00498 (inactive) | 20.1% (inactive) | 32.7% (inactive)
Cc1ccc(C)c(-c2nc3cc(N)ccc3o2)c1 | 407 | 12.5% (inactive) | 20.6% (inactive) | 97.9% | -435% (inactive) | 124% | -0.0313 (active) | -3e-06 (inactive) | 0.00545 (inactive) | 4.93% (inactive) | 1.69% (inactive)
C=CCn1c(SCc2cc(=O)n3ccsc3n2)nnc1C1CCCCC1 | 439 | 3.8% (inactive) | -27.5% (inactive) | 104% | 3.6% (inactive) | 116% | -0.561 (inactive) | -1.8e-05 (inactive) | 0.00775 (inactive) | 9.44% (inactive) | 21.1% (inactive)
CCOC(=O)C1C(=O)OC(C)(C)C1C(C)C(=O)c1ccc(OC)cc1 (stereo not drawn) | 605 | -6.4% (inactive) | -4.2% (inactive) | 42.1% | 3.9% (inactive) | 92.7% | -0.47 (inactive) | 3.2e-06 (inactive) | 0.00448 (inactive) | 21.2% (inactive) | 23.4% (inactive)
COc1ccccc1CN(Cc1nc2ccccc2c(=O)[nH]1)C(=O)Nc1ccccc1 | 733 | -6.8% (inactive) | 16.9% (inactive) | 87.7% | -68.2% (inactive) | 134% | -0.49 (inactive) | -4.8e-05 (inactive) | 0.0059 (inactive) | 3.14% (inactive) | 12.2% (inactive)
CCOC(=O)c1cccc(NC(=O)CCn2nnc3ccccc32)c1 | 341 | 1.2% (inactive) | 4.8% (inactive) | 112% | -4.7% (inactive) | 118% | -0.457 (inactive) | -2.8e-05 (inactive) | 0.00454 (inactive) | 18.4% (inactive) | 8.84% (inactive)
c1cncc(-c2nnc(SCCSc3nnc(-c4cccnc4)o3)o2)c1 | 301 | -10% (inactive) | 20.4% (inactive) | 75.6% | 11.1% (inactive) | 122% | -0.345 (inactive) | -7.7e-06 (inactive) | 0.00585 (inactive) | 14.3% (inactive) | 20.3% (inactive)
O=C(Nc1ccc(CN2CCOCC2)cc1)c1cc2ccccc2oc1=O | 426 | 3.6% (inactive) | -12.6% (inactive) | 118% | -218% (inactive) | 146% | -0.53 (inactive) | -7.9e-05 (inactive) | 0.00463 (inactive) | 0.662% (inactive) | 29.5% (inactive)
COc1ccc(CCNC(=O)COc2ccc(S(=O)(=O)N3CCOCC3)cc2)cc1 | 588 | -17.6% (inactive) | 10.7% (inactive) | 88.7% | 11.7% (inactive) | 116% | -0.32 (inactive) | -4.1e-05 (inactive) | 0.00641 (inactive) | 12.7% (inactive) | 23% (inactive)
O=C(Nc1nnc(C2CCCCC2)s1)c1cccs1 | 511 | -8.1% (inactive) | -2.9% (inactive) | 108% | -77.2% (inactive) | 121% | -0.437 (inactive) | -2.3e-05 (inactive) | 0.00416 (inactive) | -37.9% (inactive) | -113% (inactive)
CCCn1c(SCC(=O)NCCc2ccccc2)nnc1-c1ccccn1 | 501 | -7.9% (inactive) | 12.6% (inactive) | 103% | -28.9% (inactive) | 104% | -0.543 (inactive) | -4.4e-05 (inactive) | 0.00518 (inactive) | 3.67% (inactive) | 12.4% (inactive)
CCCC(CCC)n1[nH]c(=O)c2c(C)cc(C)nc21 | 357 | 3.8% (inactive) | 7.5% (inactive) | 105% | -29.5% (inactive) | 114% | -0.47 (inactive) | 3.6e-05 (inactive) | 0.00554 (inactive) | 3.13% (inactive) | 4.22% (inactive)
Cc1cccc(Cn2c(=O)n(Cc3ccco3)c(=O)c3ccccc32)c1 | 659 | 0.5% (inactive) | -10.9% (inactive) | 122% | -39% (inactive) | 113% | -0.608 (inactive) | -3.9e-05 (inactive) | 0.00404 (inactive) | 0.06% (inactive) | -5.18% (inactive)
